Assay outcomes: PubChem BioAssay, several laboratories
Shown is part of a subset that was picked to be rich in hits.
KCC2 mod: modulators of human KCC2 chloride dependent transport; Q9H2X9; KCC2 cells, thallium flux FluoZin-2 fluorescence; B-score of Tl+ flux slope (higher = more flux/activation; lower = inhibition) at 10 µM; 190,000 compounds, 2.2% hits; AID 1456;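 active = thallium flux slope and its plate-corrected score both differing from the plate sample mean at a set confidence after two filtering rounds, in either direction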;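 note: slope of fluorescence scaled to starting intensity during 10 to 20 s after thallium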
V-ATPase pH: alters yeast V-ATPase proton transport. response, % at 10 µM. S. cerevisiae, pHLuorin cytosolic pH fluorescence. 350,000 compounds, 0.37% hits. AID 504577; in the data active = response mostly above about 7.3%, no sharp cut-off; inactive = mostly below about 5.4%; note: actives read high
ABCB6 inh MLPCN: human ABCB6 transporter inhibition; K562-ABCB6 porphyrin accumulation, flow cytometry, 1 h; stronger effect = lower value; AID 602162; Q9NP58; 360,000 compounds, 0.19% hits; fluorescence ratio to DMSO, % at 10 µM;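 active = fluorescence ratio to DMSO below 75%, the collection mean minus 3 SD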;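 note: signal is porphyrin accumulated inside mitochondria; 100% equals median channel fluorescence of DMSO control wells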
p-CIP stab down: lowers stability of the mouse p/CIP coactivator protein; Q05BA5; F442A p/CIP-EGFP cells, EGFP fluorescence, 16 h; decrease of EGFP signal, % at 10 µM; 290,000 compounds, 0.01% hits; AID 1984;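 active = EGFP signal decrease of at least 30% at 10 µM or well 3 SD below plate mean, unless failing retest; inactive = the rest, including hits failing retest or dose response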
Dynein transport: blocks dynein driven cargo transport along microtubules. z-score, hits read low. 220,000 compounds, 0.47% hits. 3617.4 mouse cells, GR-EGFP nuclear translocation imaging; test concentration mostly 20 µM; stimulated with dexamethasone, 1 µM; stronger effect = lower value;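 active = plate z-score of nuclear minus cytoplasmic receptor signal below a set negative limit, without overly bright fluorescence or cell loss, cut at about -3.5 in these data, passing the limit was not always enough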;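 note: z-score of nuclear minus cytoplasmic ring GR-EGFP intensity difference per well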
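Buffer or medium: tet-free medium with charcoal-stripped serum / Also added: dexamethasone agonist, 1.0 µM final, for 30 min / Timing: induction 48 h, compound 1 h, agonist 30 min / Measured by: high-content fluorescence imaging after fixation / Read-out: nuclear-to-cytoplasmic GR-EGFP distribution per well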
ABCB6 inh CP1: inhibitors of human ABC transporter ABCB6; shares compounds with ABCB6 inh MLPCN; AID 602430; ratio response (% of DMSO), % at 10 µM; K562-ABCB6 porphyrin accumulation, flow cytometry, 1 h; stronger effect = lower value; 700 tested, under 10 active;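 active = repeat-averaged ratio response below 75% of DMSO, the collection mean minus 3 SD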;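 note: median porphyrin fluorescence at 575 nm with 488 nm excitation from mitochondria; lower ratio means less porphyrin signal so ABCB6 inhibition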
Numbers without * were called inactive; . = no result given.

SMILES	KCC2 mod	V-ATPase pH	ABCB6 inh MLPCN	p-CIP stab down	Dynein transport	ABCB6 inh CP1
CCSc1nc2sc3c(c2c(=O)[nH]1)CC(C)(CC)OC3 (stereo not given)	-1.14	6.2	61.0*	-18.4	-0.133	97.0
CC1(C(=O)NS(=O)(=O)c2ccc(C#N)cc2)CCN1C(=O)CCc1ccc(Cl)cc1Cl (stereo not given)	.	.	73.0*	.	.	100.0
CC(Sc1nnc(-c2ccncc2)n1C)C(=O)Nc1ccc(N2CCOCC2)cc1 (stereo not given)	.	-2.8	69.0*	.	.	100.0
Cc1nn2c(N3CCN(C4CCCC4)CC3)cc(C(C)(C)C)nc2c1-c1ccccc1	0.0724	-0.6	57.0*	-13.8	-0.0989	104.0
CCN(CC)C(=O)[C@H]1CC(CC(=O)NCc2ccc(OC)c(OC)c2)C(=O)N2CCc3c([nH]c4ccc(OC)cc34)[C@]12C (stereo not given in full)	.	1.1	64.0*	.	.	100.0
COc1ccc(CN2CCN(c3ncccn3)CC2)c(C)c1C	.	4.2	97.0	-1.4	.	.
CCC1CCCCN1CCCNC(=O)C1CCCN(S(=O)(=O)N2CC(C)CC(C)C2)C1 (stereo not given)	.	2.0	91.0	-16.6	.	.
CCSc1nc(C)c(C)c(=O)[nH]1	1.02	0.1	72.0*	-3.1	-0.141	98.0
CC(OC(=O)CCC(=O)c1ccc(Cl)s1)C(=O)NC1(C#N)CCCCC1 (stereo not given)	.	2.9	97.0	.	.	.
Cc1nc2ccc(S(=O)(=O)CCC(=O)NCc3ccc(Cl)cc3)cc2s1	.	.	95.0	.	.	.
Cc1ccc(Cl)cc1-c1cc(C(=O)N2CCN(c3ccncc3)CC2)[nH]n1	.	.	101.0	.	.	.
CC(=O)c1cccc(NC(=O)c2ccc3c(Cl)c4c(nc3c2)CCCC4)c1	0.696	-1.8	73.0*	-17.0	-0.188	102.0
Cc1nn(C)c(C)c1N1C(=O)c2cccc3c(N)ccc(c23)C1=O	.	-60.1	173.0	-294.3	-0.569	.
O=C(Nc1cccnc1)C1Cc2c(-c3ccco3)ccnc2O1 (stereo not given)	.	.	74.0*	.	.	97.0
CCN(CC)S(=O)(=O)c1ccc(C)c(NC(=O)CN2C(=O)NC3(CCCC3)C2=O)c1	.	-3.1	74.0*	-14.6	.	96.0
Cc1ccc2oc(=O)c3cnn(CC(=O)NCCc4ccsc4)c3c2c1	-1.31	1.0	54.0*	2.7	0.0225	103.0
CCCCN(C(=O)c1cc(-c2ccncc2)nc2ccccc12)c1c(N)n(CC(C)C)c(=O)[nH]c1=O	.	-1.8	51.0*	.	.	100.0
C/C(=N\O)c1c(O)cc(-c2ccccc2)n(-c2ccccc2)c1=O	1.23	-5.6	99.0	-3.7	-0.552	.
Cc1ccc(NC(=O)c2ccccc2OCC(=O)Nc2cccc(Cl)c2C)nc1	0.12	.	.	-14.3	1	.
CCn1cc([N+](=O)[O-])c(C(=O)N2N=C3/C(=C/c4cccs4)CCCC3C2c2cccs2)n1 (stereo not given)	0.0906	2.1	66.0*	-4.1	3.58	100.0
CCn1c(SCC(=O)n2c(C)c(C)c3ccccc32)nnc1-c1ccco1	0.235	0.1	73.0*	-2.6	-0.508	99.0
O=C(NC(=S)Nc1cc([N+](=O)[O-])ccc1O)C1CC1	.	0.9	87.0	5.3	.	.
O=S(=O)(c1cc(Cl)ccc1Cl)N1CCc2ccccc21	.	-4.2	101.0	-15.8	.	.
COc1cccc(C2=CC(c3ccc(OC)c(OC)c3)NC(=S)N2)c1 (stereo not given)	-0.741	0.1	.	-3.3	-0.277	.
CC(=O)Nc1cccc(-c2ccnc3c2CC(C)(C(=O)Nc2cccc(C(F)(F)F)c2)O3)c1 (stereo not given)	.	.	103.0	.	.	97.0
SMILES	KCC2 mod	V-ATPase pH	ABCB6 inh MLPCN	p-CIP stab down	Dynein transport	ABCB6 inh CP1
Cn1c(=O)c2cc(S(=O)(=O)NC(Cc3ccccc3)C(=O)NCc3ccco3)ccc2n(C)c1=O (stereo not given)	-0.825	6.0	102.0	2.3	-0.968	.
CC(NC(=O)COc1ccc(/C=N/NS(=O)(=O)c2ccccc2)cc1)c1ccccc1 (stereo not given)	.	-1.0	69.0*	3.7	-0.466	99.0
CCOC(=O)/C(C#N)=C1/C=CN(Cc2ccccc2)C=N1	-1.01	3.3	102.0	-11.6	-0.149	.
Fc1ccc(CNC(=S)Nc2ccc(Cl)cc2Cl)cc1	1.93	8.9	96.0	-22.1	0.0894	.
CCN1CCN(C(=O)c2ccc3c(=O)n(Cc4ccccc4OC)c(=S)[nH]c3c2)CC1	0.0664	1.7	69.0*	5.5	-0.238	102.0
Cc1nn(CCC#N)c(N)c1C1(O)C(=O)Nc2c(Cl)cc(Cl)cc21 (stereo not given)	0.851	-0.8	13.0*	-6.6	0.175	96.0
O=C(Nc1cccc2ccccc12)NC1CCCCC1O (stereo not given)	.	0.4	95.0	.	.	.
O=C(Cn1cccn1)N1CCCC(N2CCN(c3ccccc3F)CC2)C1 (stereo not given)	.	2.5	100.0	-1.3	.	.
COc1ccc(N2CCN(C(=O)CCCCCn3c(=S)[nH]c4ccc(N5CCOCC5)cc4c3=O)CC2)cc1	.	.	73.0*	.	.	96.0
COc1ccc(NC(=O)c2cc(CN3C(=O)c4ccccc4C3=O)ccc2OC)cn1	-0.319	-4.5	70.0*	7.0	0.18	102.0
CCOC(=O)[C@]12CCC=C1N(Cc1ccc(Cl)cc1Cl)C(=O)[C@H](CC(=O)NCCc1ccccc1OC)C2	.	.	94.0	.	.	.
COc1cc(C2c3sc(=O)[nH]c3SC3C(=O)N(c4ccc(Br)cc4)C(=O)C32)ccc1O (stereo not given)	.	-1.5	97.0	-12.0	1.19	.
O=C(c1ccccc1)N1CCC(c2nc3c(nnn3Cc3ccccc3Cl)c(=O)[nH]2)CC1	-0.5	-1.5	98.0	-3.3	-1.08	102.0
CC1CCN(C(=O)CCc2nnc3ccc(N4CCC5(CC4)OCCO5)nn23)CC1	.	5.9	100.0	-10.6	.	99.0
O=C1NC2(CCCCC2)C(=O)N1c1cccc(Cl)c1	.	0.7	73.0*	8.0	.	100.0
CC(C)CC(=O)NC(=S)Nc1ccccc1F	-0.64	4.6	99.0	-10.9	0.466	.
CCCCCN(C(=O)CCC(=O)OCC(=O)Nc1cccc(CC)c1)c1c(N)n(CCCC)c(=O)[nH]c1=O	.	1.6	74.0*	.	.	101.0
COc1ccc(C(=O)NC2=NCCS2)cc1	.	-2.9	74.0*	0.0	.	97.0
CC/C(O)=C(/C#N)c1nnc2n1CCCCC2	0.239	4.8	95.0	-4.2	-0.974	.
Cc1sc2nc(C3CC3)nc(SCC(=O)N3CCc4ccccc4C3)c2c1C	-0.565	-1.9	100.0	13.3	.	.
CCN(CC(=O)Nc1c(F)cccc1F)C(=O)c1ccc(C#N)cc1	.	4.0	70.0*	-0.8	.	99.0
COc1ccc(Cl)cc1NC(=O)CCCC(=O)c1ccccc1	.	-0.6	61.0*	-4.6	.	99.0
CSc1ccc(-c2cccc3nncn23)cc1	.	.	65.0*	.	.	98.0
CCCCCN(C(=O)CCC(=O)OCC(=O)NCCc1ccccc1)c1c(N)n(CCCC)c(=O)[nH]c1=O	.	0.2	93.0	.	.	99.0
Cc1ccc(Cc2c(C)[nH]c(=S)[nH]c2=O)cc1	-0.079	1.1	106.0	4.5	0.501	.
CCc1ccc(CNC(=O)C2Cc3cc(S(=O)(=O)N4CCCC4)ccc3N2C(C)=O)cc1 (stereo not given)	.	1.9	5.0*	0.7	.	99.0
